Results published in article PMC3188669 (Journal of medicinal chemistry, 2011).
One block for each compound: values may come before it.

How the values were obtained:
[1] = tested on: human basal cell carcinoma (BCC1) cells; assay: PS uptake, retention and subcellular localization in BCC1 cells; type: cell-based; conditions: for lowering of cellular uptake relative to PS 4: 30 min, 200 nM PS; for lowering of cellular uptake relative to PS 4 / subcellular localization after 30 min incubation: serum-free DMEM
Method in brief: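 Subconfluent BCC1 cells grown in DMEM with 10% FCS were washed twice in serum-free DMEM. They were incubated with test compound in DMEM with or without 10% FCS: 30 min serum-free at 0.2 μM or 3.2 μM, or 24 h at 3.2 μM. Cells were washed and imaged at 640X under phase contrast and fluorescence (Ex 410/40, Em 675/750 nm). Redistribution was imaged again after 4 h in compound- and serum-free DMEM.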

STAT3 = assay: Light-mediated photoreaction in BCC1 cells; type: cell-based, human; conditions: 2 h PS, 665 nm, 3 J/cm^2
Method in brief: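 Subconfluent BCC1 cells were incubated 2 h in serum-free DMEM with 2-fold serial dilutions of test compound and then washed. They were irradiated in serum-free medium at 37°C with 665 nm dye-laser light for 9 min and extracted immediately. Cell PS was measured by extract fluorescence (Ex 415, Em 667 nm). RIPA lysates (20 μg) were immunoblotted for STAT3, EGFR, p38 and P-p38 with ECL detection. STAT3 crosslinking was expressed as % monomer converted to dimer form I.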

Colon26 tumors [2] = assay: In vivo PDT efficacy in BALB/c mice bearing Colon26 tumors; conditions: 1.0 μmol/kg, light 128 J/cm^2, 14 mW/cm^2 at 24 h post injection, 10 mice/group
Method in brief: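 Hair around the subcutaneous tumor was removed. At 4–5 mm diameter, mice received test compound at 1 μmol/kg. At 24 h, unanaesthetised mice restrained in holders were irradiated at 660–674 nm according to compound, with power monitored throughout. Mice were checked daily and volume was calculated as L×W²/2. Cure meant no palpable tumor by day 60–90; mice were euthanised at 400 mm³.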

Colon26 cells [3] = assay: PS uptake by Colon26 cells, flow cytometry; type: cell-based, mouse; conditions: 24 h post incubation
Method in brief: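 Colon26 cells were seeded at 0.33 × 10⁶/well and left overnight. Test compound was added at 100, 200, 400 or 800 nM in triplicate at 37°C, with compound-free wells for autofluorescence. Cells were trypsinised, neutralised in cold medium with 2% FCS, spun at 500 g for 5 min at 4°C, and resuspended in cold PBS/2% FCS on ice in the dark. Flow cytometry used Ex 633 nm and Em 730±45 nm, 10,000 events; mean fluorescence of triplicates minus autofluorescence.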

Colon26 tumors [4] = assay: In vivo optical fluorescence imaging in BALB/c mice bearing Colon26 tumors; conditions: for tumor versus skin fluorescence after tumor removal: 1 μmol/kg, 24 h post injection
Method in brief: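 Colon26 cells (1×10⁶ in 50 μL serum-free RPMI) were injected subcutaneously into the right posterior axilla and grown to 4–5 mm. Hair was removed the day before dosing. Mice were imaged under ip ketamine/xylazine with 540/40 nm illumination and a long-pass filter for 667/676 nm emission, and autofluorescence was removed by spectral unmixing. Tumor ROI was 20 mm, mean ± SD of 3 mice. After imaging, the tumor was excised and the skin flap imaged.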

Colon26 tumors [5] = assay: PET imaging and biodistribution in BALB/c mice bearing Colon26 tumors; type: in vivo; conditions: for time post injection giving the best imaging contrast: PET
Colon26 cells [6] = assay: In vitro photosensitizing efficacy, MTT assay; type: cell-based, mouse; conditions: 24 h incubation, variable light doses; for in vitro efficacy (PS 4, 12, 23): Colon26, 0.0625 μM
Method in brief: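 Colon26 cells were seeded at 3 × 10³ cells/well in RPMI with 10% FCS and left overnight. Test compound was added for 24 h at 37°C in the dark, then replaced with drug-free complete medium. Cells were irradiated at 0–4 J/cm² at the compound's absorption peak (660–674 nm), 3.2 mW/cm², using an argon-pumped dye laser. After 48 h in the dark, MTT was added for the last 4 h and formazan was dissolved in DMSO. A570 was read. Survival was plotted against light dose; 4 wells, 3 independent repeats.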

Compound: Peglate 3-devinyl-3-{1′-(m-iodobenzyoxy)ethyl}pyropheophoride-a [PS 7]
cellular uptake in presence of serum proteins versus serum-free ([1]; 3.2 μM, 24 h, 10% fetal calf serum): several-fold higher
subcellular localization after 24 h incubation ([1]; 3.2 μM, regardless of the incubation conditions): endosomal/lysosomal compartment
lowering of cellular uptake relative to PS 4 [1]: > 100 fold
photoreaction quantifiable by the biochemical markers (STAT3): ineffective
tumor cure (tumor-free on day 60), first series (Fig. 7A) (Colon26 tumors [2]): ineffective

Compound: CCC1=C(C)c2cc3[nH]c(cc4nc(c5c6[nH]c(cc1n2)c(C)c6C(=O)C5)C(CCC(=O)O)[C@@H]4C)c(C)c3C(C)OCc1cccc(I)c1 (stereo partly drawn) [PS 4, 3-devinyl-3-{1′-(m-iodobenzyoxy)-ethyl} pyropheophoride-a]
subcellular localization after 30 min incubation [1]: mitochondrial compartment
PS uptake by Colon26 cells (rank order) (Colon26 cells [3]): PS 4 ≥ 23 > 12
tumor versus skin fluorescence after tumor removal (Colon26 tumors [4]): tumor avid
time post injection giving the best imaging contrast (Colon26 tumors [5]; BALB/c mice, Colon26 tumor): 72 h
in vitro efficacy (PS 4, 12, 23) (Colon26 cells [6]): comparable in vitro efficacy
relative PDT efficacy in vitro (PS 1, 4, 7) (Colon26 cells [6]; Colon26, 0.3 μM): most effective

Compound: CCc1c(C)c2cc3nc(c4c5[nH]c(cc6nc(cc1[nH]2)C(C)=C6C(C)OCc1cccc(I)c1)c(C)c5C(=O)C4)[C@@H](CCC(=O)O)[C@@H]3C (stereo partly drawn) [PS 12, 3-devinyl-3-ethyl-8-{1′-(m-iodobenzyoxy)-ethyl}-pyropheophoride-a]
PS uptake by Colon26 cells (rank order) (Colon26 cells [3]): PS 4 ≥ 23 > 12
tumor uptake by fluorescence imaging (Colon26 tumors [4]; 1.0 μmol/kg i.v., 24, 48 and 72 h post-injection, 3 mice/group): lower tumor uptake
in vitro efficacy (PS 4, 12, 23) (Colon26 cells [6]): comparable in vitro efficacy

Compound: CCC1=C(C)c2cc3[nH]c(cc4nc(c5c6[nH]c(cc1n2)c(C)c6C(=O)C5)C(CCC(=O)OC)[C@@H]4C)c(C)c3C(C)OCc1cccc(I)c1 (stereo partly drawn) [PS 1, Methyl 3-devinyl-3-{1′-(m-iodobenzyoxy)-ethyl}pyropheophoride-a]
subcellular localization after subsequent 4 h incubation in PS-free medium ([1]; 3.2 μM PS 1 or 0.2 μM PS 4): lysosomal compartment
lowering of cellular uptake relative to PS 4 [1]: > 100 fold
fluorescence (uptake) in presence of 10% fetal calf serum ([1]; data not shown): ~ 5 fold lower
subcellular localization after 30 min incubation [1]: mitochondrial compartment
photoreaction quantifiable by the biochemical markers (STAT3): ineffective

Second part, led by results:

tumor versus skin fluorescence after tumor removal (Colon26 tumors [4]): tumor avid
Compound: CC[C@H]1c2cc3[nH]c4c(c5nc(cc6[nH]c(cc(n2)[C@@H]1C)c(C(C)OCc1cccc(I)c1)c6C)C(C)=C5CCC(=O)O)CC(=O)c4c3C (stereo partly drawn) [PS 23, 3-deacetyl-3-(1′-m-iodobenzyloxyethyl)-7,8-dihydrophylloerythrin]
lowering of cellular uptake relative to PS 4 [1]: 2 fold
PS uptake by Colon26 cells (rank order) (Colon26 cells [3]): PS 4 ≥ 23 > 12
in vitro efficacy (PS 4, 12, 23) (Colon26 cells [6]): comparable in vitro efficacy

tumor uptake (PET) (Colon26 tumors [5]; 24, 48 and 72 h post injection): significant tumor uptake
time of maximum tumor uptake post injection (Colon26 tumors [5]; BALB/c mice, Colon26 tumor): 24 h
time post injection giving the best imaging contrast (Colon26 tumors [5]; BALB/c mice, Colon26 tumor): 72 h
Compound: CCC1=C(C)c2cc3[nH]c(cc4nc(c5c6[nH]c(cc1n2)c(C)c6C(=O)C5)C(CCC(=O)O)[C@@H]4C)c(C)c3C(C)OCc1cccc([124I])c1 (stereo partly drawn) [PS 6]

time post injection giving the best imaging contrast (Colon26 tumors [5]; BALB/c mice, Colon26 tumor): 72 h
Compound: CC[C@H]1c2cc3[nH]c4c(c5nc(cc6[nH]c(cc(n2)[C@@H]1C)c(C(C)OCc1cccc([124I])c1)c6C)C(C)=C5CCC(=O)O)CC(=O)c4c3C (stereo partly drawn) [PS 27]
